Screens (PubChem)
Hits are enriched below; roughly 6.1% of the tested compounds scored in any of these assays.
Yeast growth inh: chemicals that inhibit yeast BB579 growth in restrictive medium (lifespan-shortening candidates) | S. cerevisiae BB579 growth, OD615, 48 h | inhibition, % at 10 µM | hit rate 0.51% among 140,000 | AID 804;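 active means inhibition above a set limit, 3 SD over the mean compound inhibition, cut at about 44% in these data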
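System: DeaD yeast strain BB579; buffer or medium: CSMM-D dextrose restrictive medium; technique: OD at 615 nm; schedule: 4 h cell preincubation, 48 h compound exposure, 30 °C humidified; doses: single 10 µM dose; controls: amphotericin B 10 µg/mL, positive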
RAM inhibit: yeast RAM network inhibition | inhibition, % at 50 µM | hit rate 1.8% among 190,000 | AID 868 | S. cerevisiae dse1pr::URA3 reporter, 5-FOA growth OD615, 2 d; analog-sensitive cbk1-as2 kinase mutant strain;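 active means inhibition above a set limit, 3 SD over mean compound inhibition, cut at about 8.4% in these data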;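 further: 0% = DMSO-only wells with no growth and 100% = 10 µM 1-NA-PP1 full growth; inhibition rescues growth on 5-FOA so higher OD means more RAM inhibition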
Measles CPE: protection of cells from measles virus. hit rate 1.5% among 140,000. Measles virus-infected cells, CPE protection, absorbance. protection (pct of control), % at 4 µM; in the data active means protection mostly above about 24%, no sharp cut-off; inactive means mostly below about 26%
Yeast lifespan up: extends the lifespan of yeast; S. cerevisiae growth with nicotinamide, OD615; deaD strain in restrictive glucose medium; inhibition of the nicotinamide effect, % at 10 µM; hit rate 0.68% among 130,000;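 active means inhibition above a set limit, placed 3 SD over the median of all compounds, cut at about 26% in these data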;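 further: 0% = nicotinamide-treated wells and 100% = cells grown without nicotinamide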
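Measured by: optical density (absorbance) at 615 nm; System: modified budding yeast, DeaD strain; Medium: restrictive CSMM-D dextrose medium; Timing: 4 h preincubation then 48 h treatment at 30 °C.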
WT yeast gro inh: growth inhibition of WT yeast, mitochondrial fusion screen; mitochondrial fusion phenotypic screen, WT strain; inhibition, % at 10 µM; hit rate 2.1% among 190,000; AID 1362; in the data active means inhibition above about 58%; tested in S. cerevisiae
DAT uptake mod: modulates human dopamine transporter uptake under cocaine | Q01959 | LLC-PK1 hDAT cells, [14C]-dopamine uptake with cocaine IC80; actives deviate in either direction | B-score at 10 µM | hit rate 1.3% among 110,000;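 active means Z score or B-score, a plate-position-corrected score, falls beyond the plate's 99.7% confidence bounds, in either direction; inactive means both scores lie inside the 99.7% bounds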;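 further: scored against the spread of the other compound wells on the same plate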
Target sequence (Q01959 whole entry, looked up): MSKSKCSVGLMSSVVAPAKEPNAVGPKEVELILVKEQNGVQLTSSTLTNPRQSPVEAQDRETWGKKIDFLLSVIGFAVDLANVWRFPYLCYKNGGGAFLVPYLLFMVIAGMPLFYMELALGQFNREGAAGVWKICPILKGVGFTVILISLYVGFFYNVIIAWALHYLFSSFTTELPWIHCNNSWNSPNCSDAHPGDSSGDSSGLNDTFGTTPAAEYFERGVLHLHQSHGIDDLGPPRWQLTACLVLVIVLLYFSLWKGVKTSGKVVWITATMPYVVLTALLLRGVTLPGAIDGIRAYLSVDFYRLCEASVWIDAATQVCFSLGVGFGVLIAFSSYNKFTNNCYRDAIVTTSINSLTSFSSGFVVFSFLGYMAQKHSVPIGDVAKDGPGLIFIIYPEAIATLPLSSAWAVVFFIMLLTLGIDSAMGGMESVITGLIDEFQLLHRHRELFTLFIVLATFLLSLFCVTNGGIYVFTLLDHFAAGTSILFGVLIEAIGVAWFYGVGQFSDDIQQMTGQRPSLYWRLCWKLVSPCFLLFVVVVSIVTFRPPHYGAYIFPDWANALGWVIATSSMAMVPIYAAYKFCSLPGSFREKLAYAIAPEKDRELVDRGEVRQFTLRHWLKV
Active calls of the source: *; . = not tested or not shown.

SMILES	Yeast growth inh	RAM inhibit	Measles CPE	Yeast lifespan up	WT yeast gro inh	DAT uptake mod
CCOc1ccccc1OCCCOc1ccc(C)cc1Br	7	2	33*	-13	58*	.
Cc1nc2ccc(S(=O)(=O)Nc3cccc(-c4nc5cccnc5s4)c3)cc2s1	-34	6	5	2	72*	0.58
O=C(COc1ccccc1Br)N1CCN(c2ccccc2)CC1	-20	2	8	-8	-6	0.0057
CN(C)C=Nc1ncc2c([nH]c3ccccc32)c1C#N	-4	0	4	-22	39	0.89
Cc1cccc(NC(=O)CSc2nnc(CN3CCOCC3)n2C)c1C	.	1	.	.	-7	.
CCOC(=O)N/N=C(\c1ccccc1)C(O)c1ccccc1 (stereo not given)	.	0	.	.	-24	.
Cc1cc(/C=N/NC(N)=S)c(C)n1-c1ccc(Cl)c(Cl)c1	-4	2	13	1	63	.
COc1cc2nc(SCC(=O)NCc3ccco3)n(Cc3ccc(Cl)cc3)c(=O)c2cc1OC	-57	7	6	.	-1	3.8*
O=C(Nc1cc(Cl)ccc1O)c1snnc1-c1ccccc1	-15	1	22	-5	-17	0.3
COCCNC(=O)c1ccc(N(C)S(=O)(=O)c2ccc(OC)c(OC)c2)cc1	-6	1	68*	-13	0	-0.47
O=C(CN1CCOCC1)N(c1ccccc1)c1ccc2ccccc2c1	-77	-1	2	-8	19	-0.49
O=C(Nc1cc(S(=O)(=O)Nc2ccccc2Cl)ccc1O)c1sc2cc(Cl)ccc2c1Cl	.	3	.	.	-2	.
CCCCn1c(CN2CCN(c3cccc(Cl)c3)CC2)nc2c1c(=O)[nH]c(=O)n2C	-32	2	20	.	11	-0.011
CCOC(=O)C1(CCOc2ccccc2)CCN(Cc2cccc3nonc23)CC1	.	1	.	.	30	.
CCCCN(C)S(=O)(=O)c1cc(Br)cc2c1N(C(=O)C1CC1)CC2	-28	9.2*	14	14	-12	.
CCOc1nc(NC2CCCCC2)nc(NC(C)(C)C)n1	-2	-1	61*	.	58*	0.7
COc1ccc(C(NC(C)=O)c2ccc3cccnc3c2O)c(OC)c1 (stereo not given)	-12	4	18	.	1	1*
C=C(C)c1cccc(C(C)(C)NC(=O)N2CCN(CC(N)=O)CC2)c1	13	1	2	-6	-12	0.95*
CCOc1ccc(N(C)S(=O)(=O)c2ccc3[nH]cc(C(=O)NCC4CCCO4)c(=O)c3c2)cc1 (stereo not given)	-13	11*	2	-6	5	-0.83
CC(C)OCCCN1CN(S(=O)(=O)c2cccc(Cl)c2)c2nc3ccccc3nc21	-33	9.1*	15	0	33	0.72
CC1CCN(c2oc(Cc3cccc4ccccc34)nc2C#N)CC1	-31	10*	7	-20	-5	0.074
CC(C)CC(=O)NC(NC(=S)Nc1sc2c(c1C#N)CCCC2)C(Cl)(Cl)Cl (stereo not given)	-32	4	5	-5	8	-0.97
O=C(O)CSc1nc(-c2ccccc2)nc2c1oc1ccccc12	-33	9.8*	.	-9	-10	0.49
CCCCOc1cccc(NC(=O)CSc2nncn2C)c1	-9	0	27	-4	1	.
Cc1ccc(/C(=N\O)c2oc3c(C)c4oc(=O)cc(C)c4cc3c2C)cc1	-36	2	4	.	70*	.
SMILES	Yeast growth inh	RAM inhibit	Measles CPE	Yeast lifespan up	WT yeast gro inh	DAT uptake mod
CC[C@@H]1[C@H]2CCCC(=O)N3CC[C@@H](C[C@H]1O)[C@@H]23	.	.	.	.	.	0.11
O=C(NCC(=O)N(c1ccc(F)cc1)C(C(=O)NC1CCCC1)c1cccnc1)c1cccs1 (stereo not given)	.	8.9*	.	.	20	.
N#C/C(=C\c1cccc(NC(=O)c2ccccc2Cl)c1)C(=O)NCCc1ccccc1	-38	3	9	2	84*	.
Cc1cc(/C=N/NC(=O)c2cccs2)c(C)n1-c1ccccc1	-45	1	77*	-12	11	0.34
CCCCCn1c(SCC2CCCO2)nc2cc(C(=O)N3CCC(C(N)=O)CC3)ccc2c1=O (stereo not given)	-18	2	55*	-4	-13	2.1
Cc1c(Cl)c([N+](=O)[O-])nn1CCCC(=O)Nc1c(Cl)cccc1Cl	-67	9.9*	2	4	10	.
Cc1ccc(C(=O)c2sc(Nc3ccccc3)c(C#N)c2N)cc1	-13	3	9	4	-14	.
O=C(c1ccccc1)N1CCC(c2nc(-c3ccc(S(=O)(=O)N4CCOCC4)cc3)no2)CC1	-65	0	9	-11	-2	0.91
Cc1nc2c(Br)c3nc(C(F)(F)F)[nH]c3c(Br)c2[nH]1	-22	0	29	-11	-3	-0.14
O=[N+]([O-])c1cc(/C=N/O)ccc1Sc1ccccc1	79*	-1	7	-10	38	0.19
Cn1c2c(c(=O)n(C)c1=O)C(CC(=O)Nc1ccc(F)cc1)C(=O)N2 (stereo not given)	.	-2	.	.	-2	.
COc1cc2c(cc1NC(=O)c1cccc(Br)c1)CCCC2	-44	9.3*	1	4	73*	-0.0033
CCCCCn1c(SCC(=O)OCC)nc2cc(C(=O)NCc3ccco3)ccc2c1=O	-33	11*	9	-1	-10	.
c1ccc(CN2CCC(Nc3nc(-c4cccs4)nc4ccccc34)CC2)cc1	.	4	.	.	48	.
CCN(CC)S(=O)(=O)c1ccc(NC(=O)COC(=O)CNS(=O)(=O)/C=C/c2ccccc2)cc1	-40	8.4*	4	0	-18	.
CCCC(=O)NC(c1ccccc1OC)c1ccc2cccnc2c1O (stereo not given)	.	3	.	.	8	.
COc1ccccc1N=CC1=C(O)CC(c2ccccc2)CC1=O (stereo not given)	-31	5	8	-5	-2	.
CC1=NN(Cc2ccccc2)C(=O)C1C(c1ccc(Cl)cc1)C(C#N)C#N (stereo not given)	-27	3	9	41*	-7	.
Cn1nc(-c2ccc(NCCO)c([N+](=O)[O-])c2)c2ccccc2c1=O	.	3	.	.	-1	.
CCCCN1CNC(=S)N(c2ccc(C(=O)OCC)cc2)C1	-28	2	5	0	-5	.
CCOC(=O)N1CCC(NC(=O)c2cc(C(=O)NCc3cccc(Cl)c3)ccc2CO)CC1	-6	5	39*	-3	11	-0.044
CCN1/C(=C/c2ccc3cc(C)ccc3[n+]2CC)Sc2ccccc21	98*	-3	1	-11	67	.
O=C(O)CCC(=O)Nc1ccc(OCC(=O)O)cc1	-7	2	7	-13	-6	-0.46
C/C(Cn1cnc([N+](=O)[O-])n1)=N/NC(=O)COc1c(Cl)cc(Cl)cc1Cl	-38	1	10	1	-6	.
O=S(=O)(Nc1ccc(O)c(Sc2nc3ccccc3s2)c1)c1ccc(F)cc1	-54	8.9*	15	9	22	.
COc1ccc(OCCn2c(C)c(/C=N/n3cnnc3)c3ccccc32)cc1	-25	10.0*	17	-5	-10	-0.15
O=C(OC(c1ccccc1)c1nccc2ccccc12)c1cccc([N+](=O)[O-])c1 (stereo not given)	-16	4	5	0	67*	.
C#Cc1ccc([C@@H]2C=C(C(=O)OCC=C)O[C@H](OCc3ccc(CO)cc3)C2)cc1	.	10*	.	.	5	0.6
